# Published values gathered from unrelated publications.
# Protocols differ between the studies behind these lines.
# Target: 5'-AMP-activated protein kinase catalytic subunit alpha-1 (PRKAA1, Homo sapiens, UniProt Q13131)
# Technique: competition with immobilised ligand
SMILES,assay,setting,remaining binding
CN(C)c1nccc(-c2cnn3ncccc23)n1,binding,1 µM,100%
Cc1c(NC(=O)c2cc(C(N)=O)nc3cc(F)ccc23)c(C(F)(F)F)nn1Cc1ccc(C(C)(C)C)cc1,cell-free assay,1 µM,100%
O=C(c1ccc(Nc2ncc(Cl)c(-c3ccc(Cl)s3)n2)cc1)N1CCC(N2CCCC2)CC1,binding,1 µM,8.1%
C[C@H]1CCN(c2nccc(-c3cnn4ncccc34)n2)C1,binding,1 µM,93%
CC(C)CC(=O)N1CCc2nc(-c3ccc(Br)cc3)nc(N(C)Cc3ccccc3)c2C1,cell-free assay,0.1 µM,100%
CN(CCCC(F)(F)F)c1nccc(-c2cnn3ncccc23)n1,binding,1 µM,100%
O=C(Nc1cnc(Oc2ccc(F)cc2)nc1)N1CCc2ncccc2[C@@H]1c1ccc(F)cc1,cell-free assay,1 µM,88%
O=C(Nc1c[nH]nc1C(=O)NC1CCNCC1)c1cc(F)cc(F)c1,binding,1 µM,100%
Nc1ncc2c(n1)-c1c([nH]c3ccc(C#CC4CC4)cc13)CCCC2,binding,1 µM,97%
COc1cnc(Nc2cccc(S(N)(=O)=O)c2)nc1N1CCN(c2ccccc2)C(=O)C1,binding,1 µM,100%
O=C(NCCCN1CCOCC1)c1ccc(Nc2nccc(-c3cc4ccccc4s3)n2)cc1,binding,1 µM,42%
CCN1CCN(Cc2ccc(C(=O)Nc3ccc(C)c(Oc4ccc5c(c4)CC(=O)N5)c3)cc2C(F)(F)F)CC1,binding,1 µM,100%
CN(C)C(=O)Cn1cc(-c2nc(C3(c4ccc(-c5cnc(N)nc5)cc4)CC3)no2)cn1,cell-free assay,1 µM,98%
O=C(c1ccc(Nc2ncc(Cl)c(-c3cc4ccccc4s3)n2)cc1)N1CCC(N2CCCC2)CC1,binding,1 µM,5.7%
N[C@@H]1CCN(c2nccc(-c3cnn4ncccc34)n2)C1,binding,1 µM,95%
C[C@@H](c1ccc(-n2cnc3c(N)ncnc32)cc1)N1CCc2nn(C)c(Cc3ccccc3)c2C1=O,binding,0.1 µM,95%
C=CC(=O)N1CCC(C(=O)NCC(=O)N2CCN(c3nc(-c4cnc(N)nc4C(F)F)nc(N4CCOCC4)n3)CC2)CC1,binding,1 µM,97%
c1cnn2ncc(-c3ccnc(N4CCC45COC5)n3)c2c1,binding,1 µM,92%
C[C@H](NC(=O)c1cnc2n1[C@](C)(Cc1ccc(C#N)cc1)C(=O)N2c1cc(Cl)c(F)c(Cl)c1)C(=O)NC1(c2ccccn2)CC1,cell-free assay,1 µM,100%
COc1ccnn2ncc(-c3ccnc(N(C)C)n3)c12,binding,1 µM,97%
CC(=O)N1CCC(c2ccc(C(=O)NC3=NCCN3)cc2C(F)(F)F)CC1,cell-free assay,1 µM,100%
